Each compound was assayed on LOX IMVI (assay: Growth inhibition of human LOX IMVI cells at 10 uM incubated for 48 hrs by sulforhodamine B assay relative to control). Settings: read-out: GI.
Assay type: functional
Method in brief: (§1)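 NCI-60 single-dose screen. Cells were grown in RPMI 1640 with 5% FBS and 2 mM L-glutamine and plated 24 h before drug addition. Compound was added at one concentration in DMSO-derived medium and incubated for 48 h at 37 °C in 5% CO2. Read-out was SRB protein stain at 515 nm. Result is percent growth versus the no-drug control and the time-zero cell count; values below 0 indicate lethality.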

**Q.** With `COc1cc2nc(-c3ccc(Cl)cc3)cc(OCCN3CCCCC3)c2cc1OC` as the compound, how does the inhibition of growth at 10 µM read?
**A.** The inhibition of growth at 10 µM was 3%.

Each compound was assayed on SK-MEL-2 (assay: Growth inhibition of human SK-MEL-2 cells at 10 uM incubated for 48 hrs by sulforhodamine B assay relative to control). Settings: read-out: GI.
Assay type: functional
Method in brief: (§2)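 NCI one-dose screen. Cells grown in RPMI 1640 with 5% FBS and 2 mM L-glutamine, plated and incubated 24 h at 37 °C, 5% CO2. DMSO-dissolved drug added, then 48 h further incubation. Adherent cells fixed with cold TCA, suspension cells fixed after settling. Stained with 0.4% SRB, absorbance read at 515 nm. Reported as percent growth relative to no-drug control and time-zero cell number.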

**Q.** How did the inhibition of growth at 10 µM turn out when `COc1cc2nc(-c3ccc(Cl)cc3)cc(OCCN3CCCCC3)c2cc1OC` was run?
**A.** The inhibition of growth at 10 µM was 3%.

Each compound was assayed on EKVX (assay: Growth inhibition of human EKVX cells at 10 uM incubated for 48 hrs by sulforhodamine B assay relative to control). Settings: read-out: GI.
Assay type: functional
Method in brief: as §1

**Q.** For `COc1cc2nc(-c3ccc(Cl)cc3)cc(OCCN3CCCCC3)c2cc1OC`, which inhibition of growth at 10 µM is on record?
**A.** The inhibition of growth at 10 µM was 3%.

Each compound was assayed on SF-268 (assay: Growth inhibition of human SF-268 cells at 10 uM incubated for 48 hrs by sulforhodamine B assay relative to control). Settings: read-out: GI.
Assay type: functional
Method in brief: as §2

**Q.** Which inhibition of growth at 10 µM does the source give for `COc1cc2nc(-c3ccc(Cl)cc3)cc(OCCN3CCCCC3)c2cc1OC` here?
**A.** Its inhibition of growth at 10 µM is 3%.

What follows are compounds tested on HL-60(TB) (assay: Growth inhibition of human HL-60(TB) cells at 10 uM incubated for 48 hrs by sulforhodamine B assay relative to control). Settings: read-out: GI.
Assay type: functional
Method in brief: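 NCI-60 one-dose screen: same culture, 48 h drug exposure and SRB read-out. Reported as percent growth relative to no-drug control and to time-zero cell number; 0–100 means growth inhibition, below 0 means lethality.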

**Q.** Which inhibition of growth at 10 µM does the source give for `COc1cc2nc(-c3ccc(Cl)cc3)cc(OCCN3CCCCC3)c2cc1OC` here?
**A.** Its inhibition of growth at 10 µM is 3%.

Each compound was assayed on NCI/ADR-RES (assay: Growth inhibition of human NCI/ADR-RES cells at 10 uM incubated for 48 hrs by sulforhodamine B assay relative to control). Settings: read-out: GI.
Assay type: functional
Method in brief: as §2

**Q.** For `COc1cc2nc(-c3ccc(Cl)cc3)cc(OCCN3CCCCC3)c2cc1OC`, which inhibition of growth at 10 µM is on record?
**A.** The inhibition of growth at 10 µM was 3%.

These compounds were tested on SF-539 (assay: Growth inhibition of human SF-539 cells at 10 uM incubated for 48 hrs by sulforhodamine B assay relative to control). Settings: read-out: GI.
Assay type: functional
Method in brief: as §2

**Q.** With `COc1cc2nc(-c3ccc(Cl)cc3)cc(OCCN3CCCCC3)c2cc1OC` as the compound, how does the inhibition of growth at 10 µM read?
**A.** The inhibition of growth at 10 µM was 3%.

What follows are compounds tested on BT-549 (assay: Growth inhibition of human BT-549 cells at 10 uM incubated for 48 hrs by sulforhodamine B assay relative to control). Settings: read-out: GI.
Assay type: functional
Method in brief: as §1

**Q.** `COc1cc2nc(-c3ccc(Cl)cc3)cc(OCCN3CCCCC3)c2cc1OC` was tested. Which inhibition of growth at 10 µM did it give?
**A.** The inhibition of growth at 10 µM was 3%.

Each compound was assayed on SK-MEL-28 (assay: Growth inhibition of human SK-MEL-28 cells at 10 uM incubated for 48 hrs by sulforhodamine B assay relative to control). Settings: read-out: GI.
Assay type: functional
Method in brief: as §2

**Q.** `COc1cc2nc(-c3ccc(Cl)cc3)cc(OCCN3CCCCC3)c2cc1OC` was tested. Which inhibition of growth at 10 µM did it give?
**A.** Its inhibition of growth at 10 µM is 3%.

Each compound was assayed on Hs-578T (assay: Growth inhibition of human HS-578T cells at 10 uM incubated for 48 hrs by sulforhodamine B assay relative to control). Settings: read-out: GI.
Assay type: functional
Method in brief: as §1

**Q.** How did the inhibition of growth at 10 µM turn out when `COc1cc2nc(-c3ccc(Cl)cc3)cc(OCCN3CCCCC3)c2cc1OC` was run?
**A.** The inhibition of growth at 10 µM was 3%.

These compounds were tested on OVCAR-3 (assay: Growth inhibition of human OVCAR-3 cells at 10 uM incubated for 48 hrs by sulforhodamine B assay relative to control). Settings: read-out: GI.
Assay type: functional
Method in brief: as §2

**Q.** Which inhibition of growth at 10 µM does the source give for `COc1cc2nc(-c3ccc(Cl)cc3)cc(OCCN3CCCCC3)c2cc1OC` here?
**A.** The inhibition of growth at 10 µM was 3%.

What follows are compounds tested on HOP-92 (assay: Growth inhibition of human HOP-92 cells at 10 uM incubated for 48 hrs by sulforhodamine B assay relative to control). Settings: read-out: GI.
Assay type: functional
Method in brief: as §1

**Q.** How did the inhibition of growth at 10 µM turn out when `COc1cc2nc(-c3ccc(Cl)cc3)cc(OCCN3CCCCC3)c2cc1OC` was run?
**A.** Its inhibition of growth at 10 µM is 3%.

These compounds were tested on SNB-19 (assay: Growth inhibition of human SNB-19 cells at 10 uM incubated for 48 hrs by sulforhodamine B assay relative to control). Settings: read-out: GI.
Assay type: functional
Method in brief: as §2

**Q.** For `COc1cc2nc(-c3ccc(Cl)cc3)cc(OCCN3CCCCC3)c2cc1OC`, which inhibition of growth at 10 µM is on record?
**A.** Its inhibition of growth at 10 µM is 3%.

What follows are compounds tested on MDA-MB-468 (assay: Growth inhibition of human MDA-MB-468 cells at 10 uM incubated for 48 hrs by sulforhodamine B assay relative to control). Settings: read-out: GI.
Assay type: functional
Method in brief: as §1

**Q.** How did the inhibition of growth at 10 µM turn out when `COc1cc2nc(-c3ccc(Cl)cc3)cc(OCCN3CCCCC3)c2cc1OC` was run?
**A.** The inhibition of growth at 10 µM was 3%.

These compounds were tested on SNB-75 (assay: Growth inhibition of human SNB-75 cells at 10 uM incubated for 48 hrs by sulforhodamine B assay relative to control). Settings: read-out: GI.
Assay type: functional
Method in brief: as §2

**Q.** `COc1cc2nc(-c3ccc(Cl)cc3)cc(OCCN3CCCCC3)c2cc1OC` was tested. Which inhibition of growth at 10 µM did it give?
**A.** Its inhibition of growth at 10 µM is 3%.

What follows are compounds tested on K562 (assay: Growth inhibition of human K562 cells at 10 uM incubated for 48 hrs by sulforhodamine B assay relative to control). Settings: read-out: GI.
Assay type: functional
Method in brief: as §1

**Q.** With `COc1cc2nc(-c3ccc(Cl)cc3)cc(OCCN3CCCCC3)c2cc1OC` as the compound, how does the inhibition of growth at 10 µM read?
**A.** Its inhibition of growth at 10 µM is 3%.

These compounds were tested on NCI-H322M (assay: Growth inhibition of human NCI-H322M cells at 10 uM incubated for 48 hrs by sulforhodamine B assay relative to control). Settings: read-out: GI.
Assay type: functional
Method in brief: as §2

**Q.** `COc1cc2nc(-c3ccc(Cl)cc3)cc(OCCN3CCCCC3)c2cc1OC` was tested. Which inhibition of growth at 10 µM did it give?
**A.** The inhibition of growth at 10 µM was 3%.

Each compound was assayed on TK-10 (assay: Growth inhibition of human TK-10 cells at 10 uM incubated for 48 hrs by sulforhodamine B assay relative to control). Settings: read-out: GI.
Assay type: functional
Method in brief: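 NCI one-dose screen across a 59-line panel. Cells were grown in RPMI 1640 with 5% FBS and 2 mM L-glutamine, plated and pre-incubated 24 h, then exposed to drug for 48 h at 37 °C, 5% CO2. Adherent cells were fixed with cold TCA (10% final), stained with 0.4% SRB in 1% acetic acid and read at 515 nm. Result is percent growth relative to no-drug control and time-zero cell count.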

**Q.** For `COc1cc2nc(-c3ccc(Cl)cc3)cc(OCCN3CCCCC3)c2cc1OC`, which inhibition of growth at 10 µM is on record?
**A.** Its inhibition of growth at 10 µM is 3%.

— ChEMBL document CHEMBL4732237, “Discovery of 4-alkoxy-2-aryl-6,7-dimethoxyquinolines as a new class of topoisomerase I inhibitors endowed with potent in vitro anticancer activity” (2021)
